Where only a bound is given, the exact number is not on record here.

The subject of one series is Blood. In words: Antiinflammatory activity in mouse whole blood assessed as inhibition of LPS-induced TNFalpha release treated for 5 mins before LPS challenge measured after 6 hrs by ELISA. It counts as functional, tissue-based.
The test system of a further series is Rattus norvegicus. The experiment in a line: Total AUC in rat at 2 mg/kg, iv and 10 mg/kg, po. In kind it is ADME, organism-based. Conditions: in vivo.
Series [1] in a line: Volume of distribution at steady state in dog at 2 mg/kg, iv. In kind it is ADME, organism-based, Canis lupus familiaris. On the set-up: dose 2 mg/kg, route intravenous. Conditions: in vivo, read-out: Vdss. The method in brief: (§1)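 Dog pharmacokinetics, iv dosing only, in vehicle PEG400:water 80:20.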
Series [2] can be described thus: Volume of distribution at steady state in rat at 2 mg/kg, iv and 10 mg/kg, po. It counts as ADME, organism-based. Conditions: in vivo, read-out: Vdss.
The nature of series [3]: Volume of distribution at steady state in mouse at 2 mg/kg, iv and 10 mg/kg, po. It counts as ADME, organism-based. Conditions: in vivo, read-out: Vdss.
A short description of series [4]: Half life in dog at 2 mg/kg, iv. In kind it is ADME, organism-based, Canis lupus familiaris. On the set-up: dose 2 mg/kg, route intravenous. The note with it: in vivo. An outline of the steps: as §1
A short description of series [5]: Half life in mouse at 2 mg/kg, iv and 10 mg/kg, po. In kind it is ADME, organism-based. Conditions: in vivo.
Series [6] in a line: Cmax in mouse at 2 mg/kg, iv and 10 mg/kg, po. In kind it is ADME, organism-based. Conditions: in vivo.
The nature of series [7]: Cmax in rat at 2 mg/kg, iv and 10 mg/kg, po. It counts as ADME, organism-based. The note with it: in vivo.
The nature of series [8]: Oral bioavailability in mouse at 10 mg/kg. It counts as ADME, organism-based. Conditions: in vivo.
The target of series [9] is T1, Inhibitor of nuclear factor kappa-B kinase subunit alpha (Homo sapiens, UniProt O15111).
T1 sequence (O15111 whole entry): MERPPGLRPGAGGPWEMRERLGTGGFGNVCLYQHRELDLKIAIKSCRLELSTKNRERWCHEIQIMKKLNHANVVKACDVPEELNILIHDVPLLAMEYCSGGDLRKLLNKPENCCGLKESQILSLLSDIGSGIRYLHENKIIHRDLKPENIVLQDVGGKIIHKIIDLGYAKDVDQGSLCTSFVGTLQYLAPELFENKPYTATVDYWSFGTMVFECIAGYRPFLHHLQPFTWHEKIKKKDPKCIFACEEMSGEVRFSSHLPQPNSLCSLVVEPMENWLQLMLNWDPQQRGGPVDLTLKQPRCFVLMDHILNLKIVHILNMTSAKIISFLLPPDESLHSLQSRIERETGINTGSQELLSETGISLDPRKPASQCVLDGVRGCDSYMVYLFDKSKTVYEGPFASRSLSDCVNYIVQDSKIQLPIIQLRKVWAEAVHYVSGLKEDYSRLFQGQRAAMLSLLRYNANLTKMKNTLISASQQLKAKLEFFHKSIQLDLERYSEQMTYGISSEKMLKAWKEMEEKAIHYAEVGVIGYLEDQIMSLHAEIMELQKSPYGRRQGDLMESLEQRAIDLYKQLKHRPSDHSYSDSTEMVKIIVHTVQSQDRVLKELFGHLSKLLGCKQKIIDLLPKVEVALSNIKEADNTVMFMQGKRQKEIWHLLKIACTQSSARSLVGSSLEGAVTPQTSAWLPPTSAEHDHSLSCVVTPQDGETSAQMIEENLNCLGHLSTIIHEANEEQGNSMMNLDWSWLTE
In words: Inhibition of IKK1.

The next series has as its system PBMC. The experiment in a line: Antiinflammatory activity in human PBMC assessed as inhibition of LPS-induced TNFalpha release treated for 5 mins before LPS challenge measured after 6 hrs by ELISA. In kind it is functional, cell-based. The method in brief: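 PBMCs purified from heparinized healthy-volunteer blood by Ficoll-Hypaque gradient and suspended at 5 × 10⁶/mL in RPMI with 10% FBS. Cells preincubated with compound (0.2% DMSO) for 5 min at room temperature. LPS added from a 200 ng/mL stock, then 6 h at 37 °C. Medium TNF-α measured by ELISA. IC50 by linear regression.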

The target in series [10] is T2, Inhibitor of nuclear factor kappa-B kinase subunit beta (Homo sapiens, UniProt O14920).
T2 sequence (O14920 whole entry): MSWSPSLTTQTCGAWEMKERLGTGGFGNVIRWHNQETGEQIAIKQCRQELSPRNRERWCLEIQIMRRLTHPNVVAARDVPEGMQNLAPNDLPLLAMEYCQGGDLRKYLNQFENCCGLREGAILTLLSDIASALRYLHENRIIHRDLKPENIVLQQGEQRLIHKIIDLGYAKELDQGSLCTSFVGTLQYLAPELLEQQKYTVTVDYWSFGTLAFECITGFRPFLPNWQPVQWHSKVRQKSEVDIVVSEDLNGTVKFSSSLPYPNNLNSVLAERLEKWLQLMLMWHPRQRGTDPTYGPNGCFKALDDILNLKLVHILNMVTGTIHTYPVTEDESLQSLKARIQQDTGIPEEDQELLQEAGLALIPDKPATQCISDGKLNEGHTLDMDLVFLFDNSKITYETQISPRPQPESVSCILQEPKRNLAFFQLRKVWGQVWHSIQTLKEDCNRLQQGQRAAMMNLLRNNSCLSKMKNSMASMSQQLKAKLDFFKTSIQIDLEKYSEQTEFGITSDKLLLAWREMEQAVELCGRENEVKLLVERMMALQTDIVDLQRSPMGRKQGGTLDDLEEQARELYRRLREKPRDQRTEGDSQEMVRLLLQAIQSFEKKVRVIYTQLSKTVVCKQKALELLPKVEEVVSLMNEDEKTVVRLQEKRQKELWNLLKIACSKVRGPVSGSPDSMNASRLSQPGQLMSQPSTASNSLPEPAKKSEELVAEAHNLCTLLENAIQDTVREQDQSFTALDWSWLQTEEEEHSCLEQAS
The experiment in a line: Inhibition of IKK2. The method in brief:
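IKK-2 added at room temperature to 50 µg/mL GST-IκBα with ATP in 25 mM Tris·HCl, pH 7.5, containing MgCl₂, phosphate salts, NaCl, KCl, 1 mM DTT, 5% glycerol and BSA. Stopped after 60 min with 33 mM EDTA. Phospho-IκBα read by fluorescence-polarization competition between an anti-phospho-IκBα antibody and a fluorescein-labelled phosphopeptide.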

The next series concerns Mus musculus. The experiment in a line: Antiinflammatory activity in BALB/c mouse assessed as inhibition of LPS-induced TNFalpha release at 100 mg/kg, po administered for 5 hrs before LPS challenge measured after 6.5 hrs post dose by ELISA. It counts as functional. An outline of the steps: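 BALB/c female mice, 6–8 weeks old, n = 7–8 per treatment. Compounds given by oral gavage at 30 and 100 mg/kg in PEG400/HCl/Tween80/water; controls received vehicle alone. Five hours later, E. coli O111:B4 LPS 50 µg/kg ip. Serum collected 90 min after LPS, TNF-α measured by ELISA. Drug exposure sampled 6.5 h post-dose. Mean ± standard error.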

Series [11] concerns the target Mitogen-activated protein kinase 10 (Homo sapiens) (UniProt P53779). The experiment in a line: Residual activity at JNK3 at 10 uM relative to control.

Mitogen-activated protein kinase 10 (Homo sapiens), sequence (P53779 whole entry): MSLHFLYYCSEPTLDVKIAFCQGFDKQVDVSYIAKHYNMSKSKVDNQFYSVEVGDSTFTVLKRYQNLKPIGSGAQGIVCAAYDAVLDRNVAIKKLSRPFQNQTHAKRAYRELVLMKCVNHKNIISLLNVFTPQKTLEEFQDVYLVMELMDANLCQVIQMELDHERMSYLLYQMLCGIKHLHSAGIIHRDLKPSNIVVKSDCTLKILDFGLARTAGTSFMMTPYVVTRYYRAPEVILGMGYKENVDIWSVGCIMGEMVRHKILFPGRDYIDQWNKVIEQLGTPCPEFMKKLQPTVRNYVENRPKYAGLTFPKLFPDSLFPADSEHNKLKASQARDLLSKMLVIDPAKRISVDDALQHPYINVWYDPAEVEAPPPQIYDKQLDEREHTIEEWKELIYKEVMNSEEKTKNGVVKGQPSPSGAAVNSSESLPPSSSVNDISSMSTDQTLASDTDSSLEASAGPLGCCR

Consider `CCNc1nc2sc(-c3cccc([C@H](C)NC(C)=O)c3)nc2c2c1ncn2C`, for which the IC50 in the series on Blood came out at 1000 nM; in series [9] it was 420 nM; in the series on PBMC, 220 nM; in series [10], 19 nM. In the series on Rattus norvegicus, this compound displayed an AUC of 4.63 µM. For the same compound, the Vd in series [1] was 3.1 L/kg; in series [2], 2.3 L/kg; in series [3] it was 1.5 L/kg. Besides, the half-life in [4] was 0.7 h; in series [5], 1.9 h. In addition, the results for the Cmax in series [6] and in series [7] were 1330 nM and 1650 nM, respectively. Also, the bioavailability in series [8] was determined as 57%. The inhibition in vivo at 100 mg/kg with Mus musculus stood at 75%. The residual activity in series [11] was < 10%.
